# Screens (PubChem BioAssay)
# Hits are enriched below; roughly 1.5% of the tested compounds scored in any of these assays.
# PKA-R1A act = activates the PKA-R1A holoenzyme complex | P00514+P68181 | PKA-R1A dissociation, Cy5-IP20 fluorescence polarization; scaled: DMSO 0%, 113 µM cGMP 100% | activation, % at 11.4 µM | hit rate 0.083% among 340,000;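 active = percent activation above the mean of all tested compounds plus 3 SD, cut at about 19% in these data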;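 also: higher means more PKAc released from R1A so a rise in polarization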
# Rin1-Abl PPI inh = human Rin1-Abl interaction inhibition; P00519+Q13671; TR-FRET Rin1/Abl binding, biochemical; inhibition, % at 7.35 µM; hit rate 0.4% among 360,000; AID 588664; in the data active = inhibition above about 5%, passing the limit was not always enough
# PKA-R2B act = activates the human PKA-R2B holoenzyme complex | AID 504700 | hit rate 0.079% among 340,000 | PKA-R2B holoenzyme dissociation, Cy5-IP20 fluorescence polarization; R2B truncated from residue 108, S112A mutant; 0% DMSO only, 100% 113 µM cGMP | activation, % at 11.4 µM;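 active = activation above a cutoff set at the mean over all compounds plus 3 SD, cut at about 18% in these data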;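 also: higher means more holoenzyme dissociation and a rise in polarization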
# Target sequence (P31323 whole entry, looked up, other chains not shown, the tested form may be a part): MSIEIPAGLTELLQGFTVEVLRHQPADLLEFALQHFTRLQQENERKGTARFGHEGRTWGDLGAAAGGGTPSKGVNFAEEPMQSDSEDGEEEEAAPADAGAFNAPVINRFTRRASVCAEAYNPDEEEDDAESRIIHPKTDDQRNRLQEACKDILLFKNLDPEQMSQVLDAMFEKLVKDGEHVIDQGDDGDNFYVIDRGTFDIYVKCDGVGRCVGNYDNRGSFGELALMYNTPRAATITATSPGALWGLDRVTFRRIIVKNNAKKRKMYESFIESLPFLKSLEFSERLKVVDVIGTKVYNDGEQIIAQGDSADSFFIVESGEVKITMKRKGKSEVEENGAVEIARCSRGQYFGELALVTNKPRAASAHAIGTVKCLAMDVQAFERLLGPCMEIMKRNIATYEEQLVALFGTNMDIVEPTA
# TbMetRS inhib = blocks T. brucei methionyl-tRNA synthetase activity | hit rate 0.4% among 360,000 | inhibition, % at 11.9 µM | AID 624268 | purified T. brucei MetRS, ATP depletion, Kinase-Glo luminescence;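 active = inhibition above a per-plate cutoff of the control wells' mean inhibition plus 3 SD, cut at about 5.5% in these data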;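 also: 0% = DMSO wells median and 100% = median of wells with control inhibitor compound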
#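 System: purified T. brucei MetRS enzyme / Detection: Kinase-Glo luciferase luminescence reporting remaining unconsumed ATP / Medium: HEPES buffer with MgCl2, KCl, DTT, spermine, BSA, pyrophosphatase / Replication: singlicate, one well per compound / Evaluation: percent inhibition relative to median high and low control wells / Schedule: 2 h aminoacylation at 25 °C after 15 min preincubation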
# Cardio protect = myocardial damage modulation in H9c2 cells. H9c2 cardiomyocytes, H2O2 injury protection, ATPLite, 2 h. protection from H2O2 cell death, % at 20 µM. hit rate 0.63% among 360,000;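 active = compounds giving at least 50% protection of heart cells from peroxide-induced death in the single-dose screen, raw or plate-pattern-corrected value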;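 also: 0% = DMSO wells with peroxide and 100% = DMSO wells without peroxide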
# Rin1-Abl confirm = confirmation of inhibitors of human Rin1-Abl interaction; hit rate 49% among 1,300; TR-FRET Rin1-Abl binding, purified proteins; AID 602124; inhibition, % at 7.35 µM; shares compounds with Rin1-Abl PPI inh
# GFP quench = quenches GFP fluorescence, counter-screen for Rin1-Abl inhibitors | inhibition, % at 6.75 µM | hit rate 8.5% among 1,300 | inhibitors/quenchers counterscreen | shares compounds with Rin1-Abl PPI inh;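 also: ABL1-eGFP fusion protein alone without its partner RIN1-SBP; 0% = protein with vehicle and 100% = wells lacking protein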
# GFP quench DR = quenches GFP in dose response, Rin1-Abl counter-screen; GFP fluorescence interference/quenching counterscreen; IC50, µM; 230 tested, under 10 active; shares compounds with Rin1-Abl PPI inh; call rule not given here;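 also: ABL1-eGFP fusion protein alone without its RIN1 binding partner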
# The depositor's hits bear a star; / = no result given; ! = not confirmed by another sample. Rule as the data show it, unless noted: active = inhibition above about 6.5%; inactive = the rest.
SMILES,PKA-R1A act,Rin1-Abl PPI inh,PKA-R2B act,TbMetRS inhib,Cardio protect,Rin1-Abl confirm,GFP quench,others
OCCN(CCO)c1ncnc2c1sc1nc(N3CCOCC3)c3c(c12)CCCC3,-9,11*,-2,0,40,8.3*,-1,
O=C(CN1CCNC(=O)C1)NCCc1ccc(Cl)cc1Cl,-1,-3,5,4,2,/,/,
O=C(c1ccoc1)N1CCN(c2cc(-c3ccccc3)nc3cc(-c4ccc(Br)cc4)nn23)CC1,-5,-2,-18,0,14,/,/,
Cc1cnc(NC(=O)CN(C)S(=O)(=O)c2ccc(Cl)cc2)s1,-5,3,-5,-2,-7,/,/,
Cc1nc(Nc2cccc(O)c2)c2c3c(sc2n1)CCC3,-2,46*,-10,0,0,45*,-1,GFP quench DR=>68
Cc1ccccc1-c1cc(C(=O)NCc2cccc(Br)c2)nn1CC1CC(c2cccc([N+](=O)[O-])c2)=NO1 (stereo unspecified),3,-3,5,0,2,/,/,
O=c1[nH]c(SCCc2ccccc2)nc2c1CCC2,/,-1,/,0,12,/,/,
CN1CCc2cccc3c2[C@H]1Cc1ccc(O)c(O)c1-3,5,16*!,-4,-1,34,11*,11*,
CCN(CC)C(=O)C(=O)c1ccn(-c2c(C)csc2C(=O)OC)c1,-3,0,-3,-1,-6,/,/,
Cc1cc(C)nc(NC(=O)c2c(Cl)cccc2Cl)n1,-4,4.4*,-2,-2,0,2,3,
O=C(CNC(=O)c1cccs1)N/N=C/c1ccc(O)cc1O,-8,-2,-15,2,36,/,/,
CN1CCN(c2ccc(CNC(=O)C3Cc4c(-c5ccc(Cl)cc5)ccnc4O3)cc2)CC1 (stereo unspecified),/,15*,/,0,-18,9.5*,1,
O=C(c1cnn2c(C(F)F)cc(-c3ccccc3)nc12)N1CCOCC1,-9,-7,0,0,4,/,/,
COc1cc(/C=N/Nc2nc3ccccc3[nH]c2=O)ccc1O,-13,2,0,-1,2,/,/,
CCOC(=O)Cc1nnc(NC(=O)CSc2nnc3c(n2)[nH]c2ccccc23)s1,3,-3,-3,1,-3,/,/,
O=C1C(=Cc2ccco2)CCC1=Cc1ccco1,1,12*,3,0,12,17*,29*,
CC(C)N(Cc1ccccc1)C(=O)CN1c2cccc3cccc(c23)S1(=O)=O,0,2,1,0,4,/,/,
CCOC(=O)C1=C(C)N(C)C(=O)NC1c1cc2c(cc1[N+](=O)[O-])OCO2 (stereo unspecified),-10,8.7*,-3,0,0,7.4*,1,
Cc1ccccc1N1CC(C(=O)Nc2ccc(S(=O)(=O)N3CCOCC3)cc2)CC1=O (stereo unspecified),-6,1,3,1,-4,/,/,
O=c1c(O)cccc2cc(O)c(O)c(O)c12,-2,43*,-6,0,16,39*,33*,
CC(=O)c1c(C)cc(C)c(CSc2nnc(-c3ccco3)o2)c1C,-15,5.4*,-7,0,0,-3,-2,
OC[C@@H]1CN(Cc2ccc(-c3ccccc3)cc2)C[C@H](n2cnc3c(NCc4ccco4)ncnc32)O1,/,10*,/,0,0,6.7*,-1,
Cc1ccc(NC(=O)CSc2nnc3c(n2)[nH]c2ccccc23)cc1,-1,1,-3,1,0,/,/,
COC(=O)c1c(C)c2c(C)cc3ccccn3c-2c1C(=O)OC,-6,-5,-12,-1,6,/,/,
COc1ccccc1-c1cnc(C(O)c2ccc(SC)cc2)[nH]1 (stereo unspecified),/,4,/,0,-5,/,/,
SMILES,PKA-R1A act,Rin1-Abl PPI inh,PKA-R2B act,TbMetRS inhib,Cardio protect,Rin1-Abl confirm,GFP quench,others
Cc1cc(C)n(-c2ccc(C(=O)Nc3nc4ccccc4s3)cc2)n1,0,-3,5,0,-17,/,/,
O=C(Nc1ccc(F)cc1)c1ccccc1NS(=O)(=O)N1CCCC1,-6,1,-4,0,-4,/,/,
CCN(CC)Cc1cc(O)c(CN(CC)CC)cc1O,7,11*,1,1,55*,1,5,
O=C(COC(=O)c1cc(-c2ccccn2)nc2ccccc12)Nc1ncc(C(F)(F)F)cc1Cl,-14,-4,-6,0,-2,/,/,
O=C(/C=C/c1cccnc1)c1cccc(O)c1,-7,8.6*,3,0,-12,10*,0,
COc1ccc(CNC(=O)COC(=O)CCCOc2ccc(Cl)cc2Cl)cc1OC,9,10*,0,1,-5,-1,1,
Clc1ccc(OCCN2CCCCC2)c(Cl)c1,3,0,0,4,-3,/,/,
CCOC(=O)CCCc1ccc(/C(C)=N/NC(N)=S)cc1,7,1,16,-1,6,/,/,
COc1ccc(CNC2CCCc3ccccc32)c(OC)c1 (stereo unspecified),0,6.2*,-2,0,-1,0,0,
COc1ccc(/C=C\C(=O)NCC(=O)N/N=C/c2cccc(OC)c2O)cc1,-2,-1,10,0,44,/,/,
CCOC(=O)C1CCCN(C(=O)c2cn(C)c(=O)c3cc(OC)c(OC)cc23)C1 (stereo unspecified),-12,25*,1,0,8,32*,0,GFP quench DR=>68
c1ccc(COC(CN2CCCCCC2)CN2CCCCCC2)cc1,0,-1,-4,0,-3,/,/,
CCOC(=O)c1cnc(-n2[nH]c(C)cc2=O)[nH]c1=O,/,14*,/,0,9,8.6*,7.8*,
CC1=NN(c2ccccc2)C(=O)/C1=C/c1ccc(Cl)cc1,-3,12*,4,-1,-6,0,2,
CCC(C)NS(=O)(=O)c1ccc(S(=O)(=O)N(CC(=O)Nc2ccccc2)Cc2ccco2)cc1 (stereo unspecified),8,4.8*,-3,0,-3,0,0,
CN1C(=O)C(Cc2cnc[nH]2)NC1=S (stereo unspecified),-4,2,0,0,-3,/,/,
NC(=O)C1CCN(CC(=O)Nc2ccccc2C(=O)NC2CC2)CC1,16,0,2,0,-3,/,/,
